Laboratory results as given in ChEMBL document CHEMBL4334538, “Mitochondrial Impairment by Cyanine-Based Small Molecules Induces Apoptosis in Cancer Cells” (ACS Med Chem Lett, 2020).
Activity calls are given as the source filed them. The calls are words filed in the database; no cut-off is given here.

How the values were obtained:
[1] = system: HeLa; assay: Cytotoxicity against human HeLa cells assessed as reduction in cell viability after 24 hrs by MTT assay
[2] = system: HeLa; assay: Cytotoxicity against human HeLa cells assessed as cell killing after 24 hrs by MTT assay; assay type: functional, cell-based
[3] = system: HEK293; assay: Cytotoxicity against HEK293 cells assessed as reduction in cell viability after 24 hrs by MTT assay; assay type: cell-based; settings: Homo sapiens, HEK293, 24 h
[4] = Cytotoxicity against HEK293 cells assessed as cell viability at 5 uM after 24 hrs by MTT assay relative to control; assay type: cell-based; settings: human, read-out: Activity
[5] = Drug uptake in mitochondria of human HeLa cells at 150 nM incubated for 20 mins by mito-tracker green dye based laser confocal microscopic analysis; assay type: ADME; settings: 0.15 µM
How it was run: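 HeLa cells exposed to compound at 150 nM for 20 min, mitochondria then stained with MitoTracker Green; colocalization by confocal laser scanning microscopy with intensity scatter plots and z-stack maximum projections.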

[6] = system: HeLa; assay: Induction of mitochondrial damage in human HeLa cells assessed as opening of MPTP by measuring fold increase in fluorescence intensity at 800 nM after 24 hrs by Calcein AM/CoCl2 based confocal microscopic analysis relative to control; settings: Mitochondria
How it was run: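 HeLa cells treated 24 h, then loaded with Calcein AM plus CoCl2; live cells imaged by confocal microscopy and green fluorescence intensity quantified against untreated control.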

[7] = system: HeLa; assay: Induction of morphological changes in mitochondria of human HeLa cells assessed as reduction in mitochondrial area at 500 nM after 3 hrs by laser confocal microscopic analysis relative to untreated control
How it was run: (§1)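 Mitochondrial morphology: HeLa cells given 500 nM compound for 3 h, mitochondria visualized by confocal imaging (controls stained with MitoTracker Green); fragmentation scored and average mitochondrial area quantified against control.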

[8] = system: HeLa; assay: Decrease in Bcl-2 expression in human HeLa cells assessed as fold change in fluorescent intensity at 900 nM after 24 hrs by Alexa fluor 488/DAPI-staining based confocal microscopic analysis relative to untreated control; assay type: functional
How it was run: (§2)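 Immunofluorescence: HeLa cells treated 24 h, probed with Bcl-2, Bcl-xl or Bax primary antibodies and Alexa Fluor 488 secondary, nuclei counterstained with DAPI; confocal green intensity quantified relative to control.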

[9] = system: HeLa; assay: Decrease in Bcl-xl expression in human HeLa cells assessed as fold change in fluorescent intensity at 900 nM after 24 hrs by Alexa fluor 488/DAPI-staining based confocal microscopic analysis relative to untreated control; assay type: functional
How it was run: as §2

[10] = system: HeLa; assay: Increase in Bax expression in human HeLa cells assessed as fold change in fluorescent intensity at 900 nM after 24 hrs by Alexa fluor 488/DAPI-staining based confocal microscopic analysis relative to untreated control; assay type: functional
How it was run: as §2

[11] = system: HeLa; assay: Decrease in Bcl-2 expression in human HeLa cells at 900 nM after 24 hrs by Western blot analysis relative to control; assay type: functional
How it was run: (§3)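 Western blot of HeLa cellular proteins after 24 h compound treatment; Bcl-2, Bcl-xl and Bax bands quantified relative to control.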

[12] = system: HeLa; assay: Decrease in Bcl-xl expression in human HeLa cells at 900 nM after 24 hrs by Western blot analysis relative to control; assay type: functional
How it was run: as §3

[13] = system: HeLa; assay: Up regulation of Bax expression in human HeLa cells at 900 nM after 24 hrs by Western blot analysis relative to control; assay type: functional
How it was run: as §3

[14] = system: HeLa; assay: Induction of ROS generation in human HeLa cells assessed as fold change in fluorescent intensity at 500 to 800 nM after 24 hrs by H2DCF-DA staining-based fluorescence microscopic analysis relative to untreated control; assay type: functional
How it was run: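 ROS read-out: HeLa cells treated with compound, then incubated with H2DCFDA; green fluorescence imaged by fluorescence/confocal microscopy and intensity quantified versus control.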

[15] = system: HeLa; assay: Induction of cell cycle arrest in human HeLa cells assessed as apoptotic cells at 900 nM after 24 hrs by RNase/PI-staining based flow cytometric analysis (reference value: 1.25%); assay type: functional
[16] = system: HeLa; assay: Induction of cell cycle arrest in human HeLa cells assessed as accumulation of cells at G0/G1 phase at 900 nM after 24 hrs by RNase/PI-staining based flow cytometric analysis (reference value: 47.43%); assay type: functional
[17] = system: HeLa; assay: Induction of cell cycle arrest in human HeLa cells assessed as accumulation of cells at S phase at 900 nM after 24 hrs by RNase/PI-staining based flow cytometric analysis (reference value: 13.83%); assay type: functional
[18] = system: HeLa; assay: Induction of cell cycle arrest in human HeLa cells assessed as accumulation of cells at G2/M phase at 900 nM after 24 hrs by RNase/PI-staining based flow cytometric analysis (reference value: 33.91%); assay type: functional
[19] = system: HeLa; assay: Induction of apoptosis in human HeLa cells assessed as viable cells at 900 nM after 24 hrs by APC-AnnexinV/7-AAD staining based flow cytometric analysis (reference value: 96.4%); assay type: functional; settings: read-out: Activity
How it was run: (§4)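 After 24 h treatment, HeLa cells stained with APC-Annexin V (phosphatidylserine) and 7-AAD (nuclear DNA of necrotic cells), then sorted by flow cytometry into viable, early, late apoptotic and necrotic populations.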

[20] = system: HeLa; assay: Induction of apoptosis in human HeLa cells assessed as early apoptotic cells at 900 nM after 24 hrs by APC-AnnexinV/7-AAD staining based flow cytometric analysis (reference value: 0.2%); assay type: functional
How it was run: as §4

[21] = system: HeLa; assay: Induction of apoptosis in human HeLa cells assessed as late apoptotic cells at 900 nM after 24 hrs by APC-AnnexinV/7-AAD staining based flow cytometric analysis (reference value: 2.3%); assay type: functional
How it was run: as §4

[22] = system: HeLa; assay: Induction of apoptosis in human HeLa cells assessed as necrotic cells at 900 nM after 24 hrs by APC-AnnexinV/7-AAD staining based flow cytometric analysis (reference value: 1.1%); assay type: functional
How it was run: as §4

[23] = system: HeLa; assay: Induction of morphological changes in mitochondria of human HeLa cells assessed as mitochondrial fragmentation at 500 nM after 3 hrs by mito-tracker green dye based laser confocal microscopic analysis
How it was run: as §1

[24] = system: HeLa; assay: Induction of apoptosis in human HeLa cells assessed as reduction in caspase-3 expression at 900 nM after 24 hrs by Western blot analysis relative to control; assay type: functional
How it was run: (§5)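 HeLa cells incubated 24 h with compound; whole-cell proteins run on gel electrophoresis and blotted for pro-caspase-3 and pro-caspase-9.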

[25] = system: HeLa; assay: Induction of apoptosis in human HeLa cells assessed as reduction in caspase-9 expression at 900 nM after 24 hrs by Western blot analysis relative to control; assay type: functional
How it was run: as §5

[26] = system: HeLa; assay: Cytotoxicity against human HeLa cells assessed as cell viability at 10 uM after 24 hrs by MTT assay relative to control; assay type: functional; settings: read-out: Activity
[27] = system: HeLa; assay: Cytotoxicity against human HeLa cells assessed as cell death at 10 uM after 24 hrs by MTT assay; assay type: functional, cell-based

For `COc1cccc2c1C(=O)c1c(O)c3c(c(O)c1C2=O)C[C@@](O)(C(=O)CO)C[C@@H]3O[C@H]1C[C@H](N)[C@H](O)[C@H](C)O1` [DOXORUBICIN], the IC50 [1] was 2000 nM.

For `COc1cc(-c2ccc[nH]2)[nH]c1/C=C/C1=[N+](C)c2ccccc2C1(C)C`, the IC50 [2] was 920 to 4470 nM and the inhibition [2] was “Dose-dependent effect”.

With `COc1cc(-c2ccco2)[nH]c1/C=C/C1=[N+](C)c2ccccc2C1(C)C` the IC50 [2] was 920 to 4470 nM and the inhibition [2] was “Dose-dependent effect”.

In the case of `COc1ccc(-c2cc(OC)c(/C=C/C3=[N+](C)c4ccccc4C3(C)C)[nH]2)cc1OC`, the IC50 [2] is reported as 920 to 4470 nM and the inhibition [2] is reported as “Dose-dependent effect”.

For `COc1ccc(-c2cc(OC)c(/C=C/C3=[N+](C)c4ccccc4C3(C)C)[nH]2)c(OC)c1`, the IC50 [2] was 920 to 4470 nM and the inhibition [2] was “Dose-dependent effect”.

For `COc1cc(-c2cc3ccccc3s2)[nH]c1/C=C/C1=[N+](C)c2ccccc2C1(C)C`, the IC50 [2] was 920 to 4470 nM and the inhibition [2] was “Dose-dependent effect”.

For `COc1cc(-c2c(OC)cccc2OC)[nH]c1/C=C/C1=[N+](C)c2ccccc2C1(C)C`, the IC50 [2] was 920 to 4470 nM and the inhibition [2] was “Dose-dependent effect”.

In the case of `COc1cc(-c2cc3ccccc3o2)[nH]c1/C=C/C1=[N+](C)c2ccccc2C1(C)C`, the IC50 [2] is reported as 920 to 4470 nM and the inhibition [2] is reported as “Dose-dependent effect”.

For `COc1cc(-c2ccc3c(c2)OCO3)[nH]c1/C=C/C1=[N+](C)c2ccccc2C1(C)C`, the IC50 [2] was 920 to 4470 nM and the inhibition [2] was “Dose-dependent effect”.

In the case of `COc1ccc2[nH]c(-c3cc(OC)c(/C=C/C4=[N+](C)c5ccccc5C4(C)C)[nH]3)cc2c1.[I-]`, the IC50 [2] is reported as 920 nM, the inhibition [2] is reported as “Dose-dependent effect” and the IC50 [3] is reported as 2610 nM. The viability at 24 h, 5 µM [4] was 25%, the Drug uptake [5] was “Active” and the fold change (FC) [6] was 3.9. For the same compound, the fold change (FC) [7] was 2.6, the “fold change (FC)” value [8] was 5.7 and the “fold change (FC)” value [9] was 8.4. For the same compound, the “fold change (FC)” value [10] was 2.4, the “fold change (FC)” value [11] was 9.3 and the “fold change (FC)” value [12] was 5.6. For the same compound, the “fold change (FC)” value [13] was 4.1, the “fold change (FC)” value [14] was 22.4 and the Activity [15] was 3.47%. It also gave an Activity [16] of 63.94%, an Activity [17] of 13.52% and an Activity [18] of 15%. The viability at 0.9 µM [19] was 0.3%, the Activity [20] was 0% and the Activity [21] was 98.7%. For the same compound, the Activity [22] was 1%, the Activity [23] was “Active” and the “fold change (FC)” value [24] was 3.7. For the same compound, the “fold change (FC)” value [25] was 2.

For `COc1cc(-c2ccccc2)[nH]c1/C=C/C1=[N+](C)c2ccccc2C1(C)C`, the IC50 [2] was 920 to 4470 nM and the inhibition [2] was “Dose-dependent effect”.

Compound `COC1=CC(c2cc3ccccc3[nH]2)=N/C1=C\c1[nH]c(C)cc1C` [OBATOCLAX] has a viability at 10 µM [26] of 70.3%.

In the case of `COc1ccc(OC)c(-c2cc(OC)c(/C=C/C3=[N+](C)c4ccccc4C3(C)C)[nH]2)c1`, the IC50 [2] is reported as 920 to 4470 nM and the inhibition [2] is reported as “Dose-dependent effect”.

With `COc1cc(-c2cccc(OC)c2OC)[nH]c1/C=C/C1=[N+](C)c2ccccc2C1(C)C` the IC50 [2] was 920 to 4470 nM and the inhibition [2] was “Dose-dependent effect”.

In the case of `COc1cc(-c2ccc3ccccc3c2)[nH]c1/C=C/C1=[N+](C)c2ccccc2C1(C)C`, the IC50 [2] is reported as 920 to 4470 nM and the inhibition [2] is reported as “Dose-dependent effect”.

For `COc1cc(OC)cc(-c2cc(OC)c(/C=C/C3=[N+](C)c4ccccc4C3(C)C)[nH]2)c1`, the IC50 [2] was 920 to 4470 nM and the inhibition [2] was “Dose-dependent effect”.

With `CC(=O)O[C@H]1C(=O)[C@@]2(C)[C@H]([C@H](OC(=O)c3ccccc3)[C@]3(O)C[C@H](OC(=O)[C@H](O)[C@@H](NC(=O)c4ccccc4)c4ccccc4)C(C)=C1C3(C)C)[C@]1(OC(C)=O)CO[C@@H]1C[C@@H]2O` [PACLITAXEL] the viability at 10 µM [26] was 68.7%.

In the case of `COc1cc(-c2cccs2)[nH]c1/C=C/C1=[N+](C)c2ccccc2C1(C)C`, the IC50 [2] is reported as 920 to 4470 nM and the inhibition [2] is reported as “Dose-dependent effect”.

With `CCc1c2c(nc3ccc(O)cc13)-c1cc3c(c(=O)n1C2)COC(=O)[C@]3(O)CC` the Activity [27] was “inactive”.

With `COc1cc(-c2cc3ccccc3[nH]2)[nH]c1/C=C/C1=[N+](C)c2ccccc2C1(C)C.[I-]` the IC50 [2] was 970 nM, the inhibition [2] was “Dose-dependent effect” and the IC50 [3] was 2560 nM. For the same compound, the viability at 24 h, 5 µM [4] was 24%, the Drug uptake [5] was “Active” and the fold change (FC) [6] was 3.6. The fold change (FC) [7] was 3.4, the “fold change (FC)” value [8] was 8.5 and the “fold change (FC)” value [9] was 10.1. For the same compound, the “fold change (FC)” value [10] was 2.1, the “fold change (FC)” value [11] was 6.4 and the “fold change (FC)” value [12] was 4. The “fold change (FC)” value [13] was 3.6, the “fold change (FC)” value [14] was 16.1 and the Activity [15] was 4.68%. The Activity [16] was 67.96%, the Activity [17] was 6.42% and the Activity [18] was 16.79%. The viability at 0.9 µM [19] was 0.1%, the Activity [20] was 0% and the Activity [21] was 99.5%. For the same compound, the Activity [22] was 0.4%, the Activity [23] was “Active” and the “fold change (FC)” value [24] was 3.5. The “fold change (FC)” value [25] was 1.9.
